# From PubChem BioAssay
# Calls of active or inactive are those of the source.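 How the source made its calls, unless noted: active means GFP response above 150% of the DMSO level; inconclusive means fewer than 70 events counted for a yeast strain; inactive means the rest.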
# What was measured:
# [1] = RPL19A-GFP modulators, yeast TOR pathway, confirmation, cell-based, S. cerevisiae, flow cytometry, cherry picks, mother/daughter gates (AID 2270;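 active means GFP response below 50% of the DMSO control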); details: S. cerevisiae RPL19A-GFP strain, 3 h, at 10 µM, stronger effect = lower value, 100 = same GFP as DMSO wells
# [2] = LAP4-GFP expression modulators in yeast, confirmation, cell-based, cherry picks, flow cytometry, mother/daughter gates (AID 2271;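 active means GFP response above 150% of the DMSO control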;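 further: ratio of sample to DMSO plate mean so 100% equals DMSO level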); details: S. cerevisiae LAP4-GFP strain, 3 h, at 10 µM, stronger effect = higher value, 100 means same as DMSO control
# Outline: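 System: GFP-fusion yeast strain; Incubation: compound exposure 3 h at 30 °C, end-over-end rotation; Measured by: GFP by flow cytometry; Read-out: median GFP fluorescence as percent of plate-mean DMSO wells; Medium: synthetic complete (SC) yeast growth medium; Compound: single test-compound dose, 10 µM final; Benchmarks: DMSO-only negative wells, rapamycin 400 ng/mL positive wells.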
# [3] = modulators of MEP2-GFP levels in yeast, confirmation, S. cerevisiae, flow cytometry GFP, cherry picks (AID 2272;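 active means GFP response above 150% of the DMSO control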;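 further: ratio of well signal to plate DMSO mean so 100% equals DMSO level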); details: S. cerevisiae MEP2-GFP strain, 3 h, at 10 µM, stronger effect = higher value
# [4] = AGP1-GFP expression modulators, hit retest, confirmation, cell-based, flow cytometry, S. cerevisiae, cherry picks (AID 2273);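 further: median GFP channel fluorescence over the whole cell population gate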; details: S. cerevisiae AGP1-GFP strain, 3 h, at 10 µM
# [5] = modulators of CIT2-GFP expression in yeast, confirmation, S. cerevisiae, GFP fusion, cherry picks, mother/daughter gates (AID 2274); details: S. cerevisiae CIT2-GFP strain, flow cytometry, 3 h, at 10 µM, stronger effect = higher value
# [6] = measured here: daughter cell gate
# [7] = measured here: mother cell gate
# [8] = measured here: daughter cell gate response
# [9] = measured here: mother cell gate response
SMILES,GFP response vs DMSO [1],"GFP response vs DMSO [1, 6] [%]","GFP response vs DMSO [1, 7] [%]",GFP response relative to DMSO [2],"GFP response relative to DMSO [2, 8] [%]","GFP response relative to DMSO [2, 9] [%]",GFP response vs DMSO [3],"GFP response, % of DMSO [4]","GFP response, % of DMSO [5]","GFP response, % of DMSO [5, 6] [%]","GFP response, % of DMSO [5, 7] [%]"
COC(=O)CCS(=O)(=O)c1nc(-c2ccccc2)cc(C(F)(F)F)n1,100% (inactive),102,95.8,168% (active),161,170,136% (inactive),130% (inactive),102% (inactive),110,93.7
O=C(NCCN1CCOCC1)c1ccc(CS(=O)(=O)Cc2ccccc2F)o1,99.6% (inactive),100,99.7,98.6% (inactive),99.7,98.2,103% (inactive),104% (inactive),110% (inactive),108,110
Cc1cc(S(=O)(=O)ON2C(=O)c3ccccc3C2=O)ccc1F,78.2% (inactive),84.3,66.6,153% (active),153,160,108% (inactive),105% (inactive),120% (inactive),84.1,98.7
O=C(Nc1nc(-c2ccccc2)cs1)c1ccc(Br)o1,102% (inactive),101,101,106% (inactive),101,108,99% (inactive),94.9% (inactive),108% (inactive),105,107
COc1ccc(C2CC(c3c(-c4ccccc4)c4cc(Cl)ccc4[nH]c3=O)=NN2S(C)(=O)=O)cc1 (configuration not stated),100% (inactive),99.1,102,99.2% (inactive),97.6,97.2,100% (inactive),99.9% (inactive),99.7% (inactive),101,99.7
O=C(Nc1nc(-c2ccccn2)cs1)c1cc2ccccc2o1,97.4% (inactive),96.7,83.7,285% (active),163,215,129% (inactive),120% (inactive),124% (inactive),104,91
Cc1ccc2c(nc3s/c(=C\c4ccc(-c5ccccc5C(=O)O)o4)c(=O)n32)c1C,119% (inactive),117,117,243% (active),218,259,346% (active),119% (inactive),157% (active),158,154
O=C(NCc1ccccc1)c1nc(S(=O)(=O)Cc2ccccc2)ncc1Cl,101% (inactive),99.2,98.5,108% (inactive),108,108,100% (inactive),104% (inactive),96.5% (inactive),93.2,98.7
CCOC(=O)Cc1csc(NC(=O)c2sc3nc4ccc(C)cc4cc3c2N)n1,98.8% (inactive),98.1,100,91.4% (inactive),91,95.2,102% (inactive),96.7% (inactive),92.6% (inactive),94.8,92.3
CCCc1nnc(NC(=O)c2nc(S(=O)(=O)Cc3ccc(C)cc3)ncc2Cl)s1,98.9% (inactive),97.6,94,106% (inactive),102,104,103% (inactive),103% (inactive),112% (inactive),106,108
COc1cccc(NC(=O)Nc2ccc3c(c2)nnn3C)c1,97.8% (inactive),98.1,96.9,103% (inactive),102,104,100% (inactive),97.2% (inactive),101% (inactive),103,101
COc1cc(NC(=O)c2cccc(F)c2)ccc1NC(=O)c1cc2ccccc2o1,97.8% (inactive),98.3,97.6,98.8% (inactive),99.3,97.5,102% (inactive),101% (inactive),97.8% (inactive),98.3,95.6
COc1ccccc1C(=O)NNC(=S)NC(=O)c1cccs1,116% (inactive),126,107,225% (active),181,202,128% (inactive),89.6% (inactive),121% (inactive),124,108
COc1ccc(C2=NN(S(C)(=O)=O)C(c3ccc4nccnc4c3)C2)cc1 (configuration not stated),101% (inactive),99.8,102,99.8% (inactive),103,103,102% (inactive),97.6% (inactive),92.6% (inactive),93.2,91.2
O=C(COC(=O)c1ccc(NS(=O)(=O)c2cccs2)cc1O)Nc1nc2ccccc2s1,101% (inactive),100,101,91.4% (inactive),92.5,93.1,102% (inactive),98.5% (inactive),102% (inactive),98.1,104
Cn1cc(/C=C/c2cc[n+](C)cc2)c2cc(Cl)ccc21,99.2% (inactive),97.9,100,111% (inactive),112,110,122% (inactive),111% (inactive),125% (inactive),128,124
COc1ccccc1CNc1nc(S(=O)(=O)c2ccccc2)c(Cl)s1,97.3% (inactive),97.8,96.5,108% (inactive),104,109,95.2% (inactive),105% (inactive),97.2% (inactive),97.6,97.1
Oc1c(Br)cc(Br)cc1C=Nc1ccc2c(c1)OCO2,98.2% (inactive),88.5,98.5,190% (active),114,174,110% (inactive),99.3% (inactive),97.8% (inactive),98.3,91
CCOc1cc(N2CCOCC2)c(OCC)cc1NC(=O)C(NC(=O)c1ccco1)C(C)C (configuration not stated),102% (inactive),101,102,91.4% (inactive),95.6,93.1,107% (inactive),99.6% (inactive),108% (inactive),108,108
N#Cc1cc(Sc2ccccn2)c([N+](=O)[O-])cc1C#N,107% (inactive),110,106,121% (inactive),123,118,143% (inactive),106% (inactive),123% (inactive),125,120
Cc1ccc(C(C[N+](=O)[O-])Sc2ccc(N)cc2)cc1 (configuration not stated),95.6% (inactive),98.4,94.8,135% (inactive),133,140,109% (inactive),89.6% (inactive),98.3% (inactive),103,95
Cc1nnc(N2C(=O)c3cccc4cccc(c34)C2=O)s1,94.9% (inactive),93.3,94.4,96.5% (inactive),94.4,96.4,106% (inactive),100% (inactive),101% (inactive),101,102
Cc1ccc(-c2nc3ccccn3c2NC(=O)c2ccco2)cc1,94.9% (inactive),96.4,95,98.9% (inactive),97.5,98.4,101% (inactive),98.4% (inactive),104% (inactive),103,104
CC(=O)Nc1ccc(NC(=O)c2oc3cc(C)c(C)cc3c2C)cc1,99% (inactive),96.4,99.4,99.2% (inactive),99.2,98.3,102% (inactive),102% (inactive),101% (inactive),99.1,98.5
Cc1cc(C)c(S(=O)(=O)NCC23C=CC(O2)C2C(=O)N(c4ccccc4)C(=O)C23)c(C)c1 (configuration not stated),102% (inactive),103,103,105% (inactive),105,108,102% (inactive),100% (inactive),104% (inactive),101,105
O=C1CC(Sc2nnnn2C2CCCCC2)C(=O)N1c1ccccc1 (configuration not stated),94.3% (inactive),95.5,94.8,107% (inactive),104,107,97.5% (inactive),99.3% (inactive),95% (inactive),94.6,93.3
CCOc1ccccc1NC(=O)c1nc(S(=O)(=O)Cc2cccc(C)c2)ncc1Cl,101% (inactive),100,101,101% (inactive),102,103,100% (inactive),101% (inactive),97.8% (inactive),96.5,98.7
